# PfHsp90 yeast 2 – inhibits growth of yeast expressing Plasmodium falciparum Hsp90 | S. cerevisiae expressing PfHsp90, BacTiter-Glo ATP, 48 h; yeast lacking PDR1 and PDR3 efflux regulators | inhibition, % at 9.4 µM | 310,000 compounds, 0.32% hits | AID 504621;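 active = every replicate shows inhibition above about 80%, whatever the replicate mean, limit read from the data; inconclusive = mean inhibition reaches the set limit but some replicate falls short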
# DENV2 CPE – protects cells from dengue virus 2 cytopathic effect; DENV2-infected cells, cytopathic effect rescue, plate reader; CPE inhibition, % at 9.99 µM; 350,000 compounds, 1.7% hits; AID 651640; in the data active = CPE inhibition above about 20%, passing the limit was not always enough; inconclusive = no clear call, values can overlap the other calls; tested in BHK-21 cells
# S100A4 inh HTS – blocks human S100A4 binding to myosin IIA peptide | P26447 | AID 652163 | inhibition, % at 10.7 µM | 360,000 compounds, 0.14% hits | S100A4/TAMRA-MyoIIA peptide fluorescence polarization;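 active = mean inhibition of at least 70% across replicates, with every replicate also reaching that level; inconclusive = mean inhibition reaches 70% but some replicates fall short; inactive = mean inhibition below 70%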
# Target sequence (P26447 whole entry, looked up): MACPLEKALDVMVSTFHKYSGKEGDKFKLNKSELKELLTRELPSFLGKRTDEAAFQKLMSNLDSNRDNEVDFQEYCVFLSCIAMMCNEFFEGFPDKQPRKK
#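 Material: human S100A4 monomer with TAMRA-labelled myosin IIA peptide; buffer or medium: HEPES pH 7.2 with CaCl2, KCl, NaCl, DTT, Triton; compound dosing: one concentration per compound; schedule: 5 min incubation before reading; benchmarks: neutral control DMSO, positive control TFP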
# rRNA inh HTS – selective bacterial rRNA inhibition in E. coli. GFP signal change (wild-type ribosome), % (no concentration beside the values). AID 720706. 350,000 compounds, 1.6% hits. E. coli WT GFP vs humanized-ribosome RFP mutants, fluorescence, 24 h; active compounds read low; DMSO median 0, no signal -100;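 active = significant combined selectivity score with lowered wild-type GFP, culture density cut under 30%, mutant RFP and density less affected; inactive = any of these conditions unmet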
# Cneo AK release – causes C. neoformans cell lysis; adenylate kinase release luminescence, 4 h; normalised: neutral wells 0, clomiphene wells 100; lysis activity, % at 15 µM; 360,000 compounds, 0.2% hits; AID 651654;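 active = mean lysis activity across replicates of at least 80%, whatever share of replicates individually reach that level; inactive = mean lysis activity below 80%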
#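 Material: C. neoformans cells; Schedule: 4 h static compound exposure, 37 °C, read 1 h post-reagent; Measured by: adenylate kinase release luminescence; Read-out: signal increase indicating cell lysis; Controls: Clomiphene as positive lysis control.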
# AF4-AF9 inh – inhibitors of human MLL-AF4/AF9 interaction | P42568 | 350,000 compounds, 0.47% hits | inhibition, % at 10 µM | AID 651704 | AlphaScreen, biotin-AF4 peptide binding to FLAG-AF9;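 active = every replicate reaching a set inhibition limit, whatever the replicate mean, cut at about 25% in these data; inconclusive = mean inhibition reaches that limit but some replicates miss it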
# Numbers stand for hits; 0 = inactive; ? = inconclusive; - = no result shown; ! = not active in a repeat. In the library only some 3.2% were active in any assay of this set; here they are far more common.
SMILES,PfHsp90 yeast 2,DENV2 CPE,S100A4 inh HTS,rRNA inh HTS,Cneo AK release,AF4-AF9 inh
COc1ccc(N2CCN(CC(=O)Nc3ccccc3C(=O)NCc3ccccc3)CC2)cc1,0,0,0,-29,0,0
Cc1ccccc1-c1ccc(C2[C@@H]3CN(C(=O)C4CC4)C[C@H]2N3)cc1 (some centres not stated),-,27!,0,0,-,0
CO[C@H]1CN(C)C(=O)c2ccc(NS(C)(=O)=O)cc2OC[C@H](C)N(C(=O)C2CCOCC2)C[C@H]1C,-,0,0,0,0,0
CCOC(=O)CNC(=O)N(C)[C@H]1C[C@H]2c3[nH]c4ccccc4c3CCN2C(=O)[C@H]1[C@H](C)O,-,24,0,0,0,0
COc1cc(OC)cc(N2C(=O)CC(N3CCC(C(=O)N4CCCCC4)CC3)C2=O)c1 (configuration not stated),82,0,0,0,0,0
Cc1noc(C)c1S(=O)(=O)Nc1ccc2c(c1)C(=O)N([C@@H](C)CO)C[C@H](C)[C@H](CN(C)S(C)(=O)=O)OCCCC[C@@H](C)O2,-,0,0,0,0,0
C[C@H](CO)N1C[C@H](C)[C@H](CN(C)C(=O)Nc2ccccc2)Oc2ncc(C#CC3CCCCC3)cc2C1=O,-,0,0,0,0,0
CCc1ccccc1NC(=O)CN1CCN(C(=O)CN2C(=O)NC3(CCCCC3C)C2=O)CC1 (configuration not stated),0,0,0,0,0,0
C[C@@H]1CCCCO[C@@H](CN(C)S(=O)(=O)c2ccc(F)cc2)[C@@H](C)CN([C@@H](C)CO)C(=O)c2cc(NS(=O)(=O)c3ccc(F)cc3)ccc2O1,-,0,-,0,104.1,-
CCc1cc(/C(Cc2ccccn2)=N\O)c(O)cc1O,0,0,0,-33,0,0
CCc1ccc(NC(=O)C(C)OC(=O)Cn2[nH]c(=O)c3ccccc3c2=O)cc1 (configuration not stated),-,60,0,0,0,0
CC[N+]1=C(C)C(C)(C)c2cc(C)ccc21,0,0,182,0,0,0
C[C@H]1CN([C@@H](C)CO)C(=O)c2cccc(NC(=O)NC3CCCCC3)c2O[C@@H]1CN(C)CC1CCCCC1,-,29.7,0,0,0,0
CCCN1C[C@H](C)[C@H](OC)CN(C)C(=O)c2cc(NC(=O)CC(F)(F)F)ccc2OC[C@H]1C,-,0,0,0,-,0
COc1ccc2c3c(n(C)c2c1)[C@@H](CO)N(C(=O)C1CCCC1)CC31CCN(C(=O)c2ccncc2)CC1,-,0,0,0,-,0
CCCNC(=O)N1C[C@H](C)[C@H](OC)CN(C)C(=O)c2cc(NC(=O)CCC)ccc2OC[C@@H]1C,-,-,-,0,-,-
C/C=C/c1ccc([C@@H]2[C@H](C#N)N(C(=O)NC3CCCCC3)[C@H]2CO)cc1,-,77,0,0,0,0
COc1ccc(NC(=O)N2C[C@H](O)COC[C@H]3O[C@H](CC(=O)NCc4ccccc4OC)CC[C@@H]32)cc1,-,0,0,0,0,0
O=C(COC(=O)/C=C/c1ccccc1)NC1CCS(=O)(=O)C1 (configuration not stated),0,0,0,0,0,0
CC1Cc2ccccc2N1S(=O)(=O)c1cccc(C(=O)N2CC(=O)Nc3ccccc32)c1 (configuration not stated),0,-,0,-37,0,0
Cc1noc(C)c1S(=O)(=O)Nc1ccc2c(c1)C(=O)N([C@H](C)CO)C[C@H](C)[C@@H](CN(C)C(=O)CCCN(C)C)OCCCC[C@H](C)O2,-,79,-,0,0,-
O=C(c1cc(-c2ccccc2)n[nH]1)N1CCN(S(=O)(=O)c2ccccc2)CC1,0,43.0,0,0,0,0
O=C(O)c1ccc(CNC(=O)C2CCCN2C(=O)OCc2ccccc2)cc1 (configuration not stated),0,25.5,0,0,0,0
COc1cc(-c2cnc3c(NC=O)cc(-c4ccccc4)cn23)cc(OC)c1OC,-,0,0,0,0,0
c1ccc(CCc2nn3c(Cn4cnc5ccccc54)nnc3s2)cc1,-,0,0,-24.1,-,0
CCCc1nc(SCC(=O)N2CCc3ccccc3C2)c2ccccc2n1,0,0,0,-26.6,0,0
COc1ccc(S(=O)(=O)Nc2ccc3c(c2)C(=O)N([C@@H](C)CO)C[C@H](C)[C@H](CN(C)S(C)(=O)=O)O3)cc1,-,0,0,0,0,0
Cc1cc2oc(C(=O)Nc3ccc(S(=O)(=O)Nc4onc(C)c4C)cc3)cc(=O)c2cc1Cl,0,0,0,-29.5,0,-

# High-throughput results: PubChem, Broad Institute
